# Source: ChEMBL document CHEMBL1649574, “Prevalence and characterization of heterogeneous vancomycin-intermediate Staphylococcus aureus isolates from 14 cities in China” (2009)
# Tests used:
# Staphylococcus aureus [1] = test: Antimicrobial activity against heterogeneous vancomycin-intermediate Staphylococcus aureus assessed as growth inhibition at 0.125 times MIC; assay type: functional; set-up: scale not given: the % may be the effect or the level left
# Staphylococcus aureus [2] = test: Antimicrobial activity against SCCmec type III vancomycin-intermediate Staphylococcus aureus isolate b6k1642 by broth microdilution method
# Staphylococcus aureus [3] = test: Antimicrobial activity against heterogeneous vancomycin-intermediate Staphylococcus aureus by broth microdilution method; assay type: functional
# How it was run: (§1)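 Daptomycin MICs on the blood MRSA isolates were done by broth microdilution. The broth was supplemented with calcium chloride to a final calcium of 50 mg/liter, confirmed by biochemical analysis. Isolates were grouped by PAP-AUC ratio relative to Mu3 (VSSA <0.9; hVISA 0.9 to 1.3; VISA ≥1.3).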
# Staphylococcus aureus [4] = test: Antimicrobial activity against vancomycin-susceptible Staphylococcus aureus by broth microdilution method; assay type: functional; how it was run: as §1
# Staphylococcus aureus [5] = test: Antimicrobial activity against heterogeneous vancomycin-intermediate Staphylococcus aureus assessed as growth inhibition at 16 times MIC; assay type: functional; set-up: scale not given: the % may be the effect or the level left
# Staphylococcus aureus [6] = test: Antimicrobial activity against SCCmec type III vancomycin-intermediate Staphylococcus aureus isolate gz07030 by broth microdilution method
# Staphylococcus aureus [7] = test: Antimicrobial activity against SCCmec type III vancomycin-intermediate Staphylococcus aureus isolate b3k2345 by broth microdilution method
# Staphylococcus aureus [8] = test: Antimicrobial activity against heterogeneous vancomycin-intermediate Staphylococcus aureus assessed as growth inhibition at MIC; assay type: functional; set-up: scale not given: the % may be the effect or the level left
# Staphylococcus aureus [9] = test: Antimicrobial activity against SCCmec type II vancomycin-intermediate Staphylococcus aureus isolate 4sy32 by broth microdilution method
# Staphylococcus aureus [10] = test: Antimicrobial activity against vancomycin-susceptible Staphylococcus aureus assessed as growth inhibition at 2 times MIC; assay type: functional; set-up: scale not given: the % may be the effect or the level left
# Staphylococcus aureus [11] = test: Antimicrobial activity against SCCmec type II vancomycin-intermediate Staphylococcus aureus isolate 07b63 by broth microdilution method
# Staphylococcus aureus [12] = test: Antimicrobial activity against SCCmec type II vancomycin-intermediate Staphylococcus aureus isolate b2k4781 by broth microdilution method
# Staphylococcus aureus [13] = test: Antimicrobial activity against vancomycin-susceptible Staphylococcus aureus assessed as growth inhibition at 0.25 times MIC; assay type: functional; set-up: scale not given: the % may be the effect or the level left
# Staphylococcus aureus [14] = test: Antimicrobial activity against heterogeneous vancomycin-intermediate Staphylococcus aureus assessed as growth inhibition at 0.25 times MIC; assay type: functional; set-up: scale not given: the % may be the effect or the level left
# Staphylococcus aureus [15] = test: Antimicrobial activity against vancomycin-susceptible Staphylococcus aureus assessed as growth inhibition at 16 times MIC; assay type: functional; set-up: scale not given: the % may be the effect or the level left
# Staphylococcus aureus [16] = test: Antimicrobial activity against SCCmec type III vancomycin-intermediate Staphylococcus aureus isolate b5k3529 by broth microdilution method
# Staphylococcus aureus [17] = test: Antimicrobial activity against SCCmec type III vancomycin-intermediate Staphylococcus aureus isolate gz06040 by broth microdilution method
# Staphylococcus aureus [18] = test: Antimicrobial activity against SCCmec type III vancomycin-intermediate Staphylococcus aureus isolate xa07029 by broth microdilution method
# Staphylococcus aureus [19] = test: Antimicrobial activity against SCCmec type III vancomycin-intermediate Staphylococcus aureus isolate 11b091 by broth microdilution method
# Staphylococcus aureus [20] = test: Antimicrobial activity against vancomycin-susceptible Staphylococcus aureus assessed as growth inhibition at 0.125 times MIC; assay type: functional; set-up: scale not given: the % may be the effect or the level left
# Staphylococcus aureus [21] = test: Antimicrobial activity against heterogeneous vancomycin-susceptible Staphylococcus aureus assessed as intermediate isolates by broth microdilution method; assay type: functional
# How it was run: (§2)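 Daptomycin MICs by broth microdilution in BBL broth with calcium chloride added to a final calcium of 50 mg/liter, checked by biochemical analysis. Tested on the 200 MRSA blood isolates, grouped as hVISA/VISA or VSSA by PAP-AUC ratio relative to Mu3.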
# Staphylococcus aureus [22] = test: Antimicrobial activity against SCCmec type III vancomycin-intermediate Staphylococcus aureus isolate b3k5923 by broth microdilution method
# Staphylococcus aureus [23] = test: Antimicrobial activity against SCCmec type II vancomycin-intermediate Staphylococcus aureus isolate 4sy39 by broth microdilution method
# Staphylococcus aureus [24] = test: Antimicrobial activity against heterogeneous vancomycin-intermediate Staphylococcus aureus assessed as growth inhibition at 4 times MIC; assay type: functional; set-up: scale not given: the % may be the effect or the level left
# Staphylococcus aureus [25] = test: Antimicrobial activity against heterogeneous vancomycin-intermediate Staphylococcus aureus assessed as susceptible isolates by broth microdilution method; assay type: functional; how it was run: as §2
# Staphylococcus aureus [26] = test: Antimicrobial activity against SCCmec type III vancomycin-intermediate Staphylococcus aureus isolate 5zjsau3 by broth microdilution method
# Staphylococcus aureus [27] = test: Antimicrobial activity against SCCmec type III vancomycin-intermediate Staphylococcus aureus isolate 15b52 by broth microdilution method
# Staphylococcus aureus [28] = test: Antimicrobial activity against heterogeneous vancomycin-intermediate Staphylococcus aureus assessed as growth inhibition at 0.5 times MIC; assay type: functional; set-up: scale not given: the % may be the effect or the level left
# Staphylococcus aureus [29] = test: Antimicrobial activity against vancomycin-susceptible Staphylococcus aureus assessed as growth inhibition at 0.5 times MIC; assay type: functional; set-up: scale not given: the % may be the effect or the level left
# Staphylococcus aureus [30] = test: Antimicrobial activity against vancomycin-susceptible Staphylococcus aureus assessed as growth inhibition at 4 times MIC; assay type: functional; set-up: scale not given: the % may be the effect or the level left
# Staphylococcus aureus [31] = test: Antimicrobial activity against SCCmec type III vancomycin-intermediate Staphylococcus aureus isolate bd4768 by broth microdilution method
# Staphylococcus aureus [32] = test: Antimicrobial activity against SCCmec type III vancomycin-intermediate Staphylococcus aureus isolate gz06051 by broth microdilution method
# Staphylococcus aureus [33] = test: Antimicrobial activity against SCCmec type IV vancomycin-intermediate Staphylococcus aureus isolate 06b41 by broth microdilution method; assay type: functional; how it was run: as §1
# Staphylococcus aureus [34] = test: Antimicrobial activity against SCCmec type III vancomycin-intermediate Staphylococcus aureus isolate zj07028 by broth microdilution method
# Staphylococcus aureus [35] = test: Antimicrobial activity against heterogeneous vancomycin-susceptible Staphylococcus aureus assessed as susceptible isolates by broth microdilution method; assay type: functional; how it was run: as §2
# Staphylococcus aureus [36] = test: Antimicrobial activity against SCCmec type III vancomycin-intermediate Staphylococcus aureus isolate b2k3421 by broth microdilution method
# Staphylococcus aureus [37] = test: Antimicrobial activity against SCCmec type II vancomycin-intermediate Staphylococcus aureus isolate 6zjsau7 by broth microdilution method
# Staphylococcus aureus [38] = test: Antimicrobial activity against SCCmec type III vancomycin-intermediate Staphylococcus aureus isolate 13b16 by broth microdilution method
# Staphylococcus aureus [39] = test: Antimicrobial activity against SCCmec type III vancomycin-intermediate Staphylococcus aureus isolate b6k7974 by broth microdilution method; assay type: functional; how it was run: as §1
# Staphylococcus aureus [40] = test: Antimicrobial activity against SCCmec type III vancomycin-intermediate Staphylococcus aureus isolate gs07022 by broth microdilution method
# Staphylococcus aureus [41] = test: Antimicrobial activity against SCCmec type III vancomycin-intermediate Staphylococcus aureus isolate b4k6307 by broth microdilution method
# Staphylococcus aureus [42] = test: Antimicrobial activity against heterogeneous vancomycin-intermediate Staphylococcus aureus assessed as intermediate isolates by broth microdilution method; assay type: functional; how it was run: as §2
# Staphylococcus aureus [43] = test: Antimicrobial activity against vancomycin-susceptible Staphylococcus aureus assessed as growth inhibition at MIC; assay type: functional; set-up: scale not given: the % may be the effect or the level left
# Staphylococcus aureus [44] = test: Antimicrobial activity against SCCmec type III vancomycin-intermediate Staphylococcus aureus isolate sh07043 by broth microdilution method; assay type: functional; how it was run: as §1
# Staphylococcus aureus [45] = test: Antimicrobial activity against heterogeneous vancomycin-intermediate Staphylococcus aureus assessed as growth inhibition at 2 times MIC; assay type: functional; set-up: scale not given: the % may be the effect or the level left
# Staphylococcus aureus [46] = test: Antimicrobial activity against vancomycin-intermediate Staphylococcus aureus by broth microdilution method
# Staphylococcus aureus [47] = test: Antimicrobial activity against SCCmec type III vancomycin-intermediate Staphylococcus aureus isolate b5k3578 by broth microdilution method
# Staphylococcus aureus [48] = test: Antimicrobial activity against SCCmec type II vancomycin-intermediate Staphylococcus aureus isolate sh06024 by broth microdilution method
structure (smiles),measurement,setting,value
CCCCCCCCCC(=O)N[C@@H](Cc1c[nH]c2ccccc12)C(=O)N[C@H](CC(N)=O)C(=O)N[C@@H](CC(=O)O)C(=O)N[C@@H]1C(=O)NCC(=O)N[C@@H](CCCN)C(=O)N[C@@H](CC(=O)O)C(=O)N[C@H](C)C(=O)N[C@@H](CC(=O)O)C(=O)NCC(=O)N[C@H](CO)C(=O)N[C@@H]([C@H](C)CC(=O)O)C(=O)N[C@@H](CC(=O)c2ccccc2N)C(=O)O[C@@H]1C,Activity,Staphylococcus aureus [1],0%
same,MIC,Staphylococcus aureus [2],0.5 µg/mL
same,MIC50,Staphylococcus aureus [3],0.5 µg/mL
same,MIC90,Staphylococcus aureus [3],1 µg/mL
same,MIC50,Staphylococcus aureus [4],0.5 µg/mL
same,MIC90,Staphylococcus aureus [4],0.5 µg/mL
same,Activity,Staphylococcus aureus [5],100%
same,MIC,Staphylococcus aureus [6],0.5 µg/mL
same,MIC,Staphylococcus aureus [7],0.5 µg/mL
same,Activity,Staphylococcus aureus [8],100%
same,MIC,Staphylococcus aureus [9],0.5 µg/mL
same,Activity,Staphylococcus aureus [10],100%
same,MIC,Staphylococcus aureus [11],0.5 µg/mL
same,MIC,Staphylococcus aureus [12],0.5 µg/mL
same,Activity,Staphylococcus aureus [13],10.7%
same,Activity,Staphylococcus aureus [14],14.8%
same,Activity,Staphylococcus aureus [15],100%
same,MIC,Staphylococcus aureus [16],0.5 µg/mL
same,MIC,Staphylococcus aureus [17],0.5 µg/mL
same,MIC,Staphylococcus aureus [18],0.5 µg/mL
same,MIC,Staphylococcus aureus [19],0.5 µg/mL
same,Activity,Staphylococcus aureus [20],0.58%
same,Activity,Staphylococcus aureus [21],0%
same,MIC,Staphylococcus aureus [22],0.25 µg/mL
same,MIC,Staphylococcus aureus [23],0.5 µg/mL
same,Activity,Staphylococcus aureus [24],100%
same,Activity,Staphylococcus aureus [25],100%
same,MIC,Staphylococcus aureus [26],0.5 µg/mL
same,MIC,Staphylococcus aureus [27],0.5 µg/mL
same,Activity,Staphylococcus aureus [28],88.9%
same,Activity,Staphylococcus aureus [29],95.1%
same,Activity,Staphylococcus aureus [30],100%
same,MIC,Staphylococcus aureus [31],0.5 µg/mL
same,MIC,Staphylococcus aureus [32],0.25 µg/mL
same,MIC,Staphylococcus aureus [33],1 µg/mL
same,MIC,Staphylococcus aureus [34],0.5 µg/mL
same,Activity,Staphylococcus aureus [35],100%
same,MIC,Staphylococcus aureus [36],0.5 µg/mL
same,MIC,Staphylococcus aureus [37],0.25 µg/mL
same,MIC,Staphylococcus aureus [38],0.5 µg/mL
same,MIC,Staphylococcus aureus [39],1 µg/mL
same,MIC,Staphylococcus aureus [40],0.5 µg/mL
same,MIC,Staphylococcus aureus [41],0.25 µg/mL
same,Activity,Staphylococcus aureus [42],0%
same,Activity,Staphylococcus aureus [43],100%
same,MIC,Staphylococcus aureus [44],1 µg/mL
same,Activity,Staphylococcus aureus [45],100%
same,MIC,Staphylococcus aureus [46],0.5 µg/mL
same,MIC,Staphylococcus aureus [47],0.5 µg/mL
same,MIC,Staphylococcus aureus [48],0.5 µg/mL
